KCNK3 inh: human KCNK3 channel inhibition, primary screen | CHO-KCNK3 thallium flux, FluxOR fluorescence; active compounds read low | B-score at 10 µM | 0.84% of 340,000 active | AID 602410;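 active = B-score under library mean minus 4 SD, starting fluorescence ratio at most library mean plus 5 SD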;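 note: more negative B-score means stronger inhibition of thallium flux through KCNK3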
hERG protect: compounds protecting human hERG from proarrhythmic drug block. activation (rescue from dofetilide block), less the hit threshold, % at 10 µM. CHO-hERG, FluxOR thallium flux, dofetilide IC70 present. Q12809. 0.51% of 310,000 active;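 active = activation above the mean of controls blocked by dofetilide plus 5 SD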;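 note: thallium influx through hERG after potassium depolarization seen as dye fluorescence rise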
KCNQ1 pot: human KCNQ1 channel potentiation or activation; P51787; CHO-K1 KCNQ1, thallium flux FluxOR fluorescence; active compounds read high; B-score at 10 µM; 0.35% of 310,000 active;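 active = fluorescence ratio B-score, a plate-corrected score, at least three library SD, with initial intensity B-score within 5 SD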
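Doses: Single concentration per compound, DMSO matched to controls | Test system: KCNQ1-transfected CHO-K1 cells | Timing: 90 min dye loading and 20 min compound exposure, both at room temperature | Measured by: Kinetic FluxOR thallium fluorescence, 10-s 1-Hz baseline, 110-s post-stimulus read | Medium: Assay buffer with matched DMSO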
KCNK9 block: blocks the human KCNK9 two-pore domain potassium channel | Q9NPC2 | HEK293 KCNK9, FluxOR thallium flux fluorescence; active compounds read low | B-score at 10 µM | 1.2% of 310,000 active | AID 488922;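 active = ratio B-score over 3 SD below the library mean, with starting fluorescence within 5 SD of its mean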;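 note: negative B-score means less thallium flux so channel inhibition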
Cl transport mod: modulators of human KCC2 chloride dependent transport; Q9H2X9; 2.2% of 190,000 active; B-score of Tl+ flux slope (higher = more flux/activation; lower = inhibition) at 10 µM; KCC2 cells, thallium flux FluoZin-2 fluorescence;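 active = thallium flux slope and its plate-corrected score both differing from the plate sample mean at a set confidence after two filtering rounds, in either direction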;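 note: slope of fluorescence scaled to starting intensity during 10 to 20 s after thallium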
KCNQ1 block: blocks the human KCNQ1 potassium channel | 1.3% of 310,000 active | CHO-K1 KCNQ1, FluxOR thallium flux fluorescence; active compounds read high | B-score at 10 µM;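 active = compounds whose thallium flux B-score, printed positive for inhibition, exceeds three library SD while starting fluorescence stays within three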;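 note: channel opened by potassium depolarization with thallium stimulus after 20 min compound exposure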
KCNK9 block conf: human KCNK9 inhibitor confirmation. HEK293 KCNK9 cells, FluxOR thallium flux fluorescence. AID 492992. 43% of 4,900 active. shares compounds with KCNK9 block. inhibition, % at 10 µM;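 active = thallium signal inhibited by more than 5 SD of the compound-free buffer control wells, on both duplicate plates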;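 note: 0% = assay buffer control wells without compound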
Kir2-1 spec: tests whether KCNK9 modulators also affect mouse Kir2.1; shares compounds with KCNK9 block; Kir2.1 cells, FluxOR thallium flux fluorescence; inhibition, % at 10 µM; 4% of 4,900 active;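 active = thallium signal drop more than 5 SD beyond the mean of the no-compound control wells, seen in both duplicate plates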;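 note: signal is fluorescence rise after thallium addition divided by baseline fluorescence; plate controls were assay buffer only for no effect and full block by chlorpromazine control for full effect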
Target sequence (P35561 whole entry, looked up): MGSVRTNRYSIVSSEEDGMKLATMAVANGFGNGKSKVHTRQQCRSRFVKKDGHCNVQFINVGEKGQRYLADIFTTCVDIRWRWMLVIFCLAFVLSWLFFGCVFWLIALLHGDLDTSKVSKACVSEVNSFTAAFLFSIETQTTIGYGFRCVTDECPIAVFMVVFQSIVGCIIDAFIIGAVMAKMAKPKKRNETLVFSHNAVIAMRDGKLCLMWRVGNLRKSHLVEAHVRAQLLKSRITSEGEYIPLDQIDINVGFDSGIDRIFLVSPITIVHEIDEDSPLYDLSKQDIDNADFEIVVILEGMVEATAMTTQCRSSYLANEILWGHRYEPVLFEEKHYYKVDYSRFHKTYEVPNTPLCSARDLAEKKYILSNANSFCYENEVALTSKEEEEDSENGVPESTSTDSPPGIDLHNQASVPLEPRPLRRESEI
KCNK9 uninduced: non-induced cell nonspecific activity of KCNK9 modulators | AID 492997 | non-induced KCNK9-HEK293, FluxOR thallium flux | inhibition, % at 10 µM | 40% of 4,900 active | shares compounds with KCNK9 block;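 active = thallium signal drop beyond 5 SD of the untreated control mean, on both duplicate plates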;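 note: plate controls were buffer only IC0 wells for no effect and SID17386958 at its maximal inhibitory level for full effect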
KCNK3 inh conf: human KCNK3 channel inhibition, confirmation assay. CHO-KCNK3 thallium flux, FluxOR fluorescence; 0% buffer, 100% carvedilol maximal block. shares compounds with KCNK3 inh. 99% of 2,400 active. ratio percent of control, % at 10 µM;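 active = ratio percent of control, averaged over triplicates, above buffer control mean plus 5 SD, cut at about 64% in these data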;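 note: ratio is the fluorescence rise from min to max over baseline after thallium stimulus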
KCNK3 uninduced: activity in cells without induced KCNK3 expression; shares compounds with KCNK3 inh; non-induced KCNK3 parental cells, FluxOR thallium flux; active compounds read low; thallium flux ratio (lower = more inhibition) at 10 µM; 40% of 2,400 active; AID 651747;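 active = thallium flux ratio, averaged over three wells, more than 5 SD below the buffer control mean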;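 note: host cells are CHO cells without KCNK3 induction; ratio is peak minus trough fluorescence over baseline then normalized to buffer controls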
* hit, by the source's call. Rows were chosen to be rich in hits. Some 4.1% of all compounds tested hit in one or more screens of this group.

Results for COc1cccc(NC(=O)C(NCCc2ccc(S(N)(=O)=O)cc2)c2ccccc2)c1 (stereo not drawn) ?
KCNK3 inh: -8.7*; hERG protect: -12; KCNQ1 pot: inactive; KCNK9 block: -9*; KCNQ1 block: inactive; KCNK9 block conf: 38%*; Kir2-1 spec: inactive; KCNK9 uninduced: 31%*; KCNK3 inh conf: 106*; KCNK3 uninduced: inactive

Results for COCC(C)n1c(SCc2ccc(OC)c(F)c2)nc2ccccc2c1=O (stereo not drawn) ?
KCNK3 inh: -11*; hERG protect: -13; KCNQ1 pot: inactive; KCNK9 block: -18*; Cl transport mod: -0.97; KCNQ1 block: inactive; KCNK9 block conf: 76%*; Kir2-1 spec: inactive; KCNK9 uninduced: 50%*; KCNK3 inh conf: 116*; KCNK3 uninduced: inactive

What do the screens show for `Clc1cccc(C2CCN(Cc3nc(COc4ccccc4)no3)C2)c1` (stereo not drawn)?
KCNK3 inh: inactive; hERG protect: -13; KCNQ1 pot: inactive; KCNK9 block: inactive; KCNQ1 block: inactive; KCNK9 block conf: inactive; Kir2-1 spec: inactive; KCNK9 uninduced: inactive

How did O=C(N/N=C/c1ccccc1)c1sccc1OCc1ccc(F)cc1 do in these assays?
KCNK3 inh: -9.5*; hERG protect: -10; KCNQ1 pot: inactive; KCNK9 block: -15*; KCNQ1 block: inactive; KCNK9 block conf: 65%*; Kir2-1 spec: inactive; KCNK9 uninduced: 41%*; KCNK3 inh conf: 109*; KCNK3 uninduced: inactive

What do the screens show for `O=[N+]([O-])c1cc(-c2nnc(Nc3ccccc3)c3ccccc23)ccc1N1CCOCC1`?
KCNK3 inh: inactive; hERG protect: -3; KCNQ1 pot: inactive; KCNK9 block: inactive; Cl transport mod: -0.22; KCNQ1 block: inactive

What do the screens show for `Cc1ccc(C)c(OCCCCn2cnc3ccccc3c2=O)c1`?
KCNK3 inh: inactive; hERG protect: -9; KCNQ1 pot: inactive; KCNK9 block: inactive; Cl transport mod: -0.44; KCNQ1 block: inactive

How did Cc1nn(C)cc1C1Nc2ccccc2C(=O)N1O (stereo not drawn) do in these assays?
KCNK3 inh: inactive; hERG protect: -10; KCNQ1 pot: inactive; KCNK9 block: inactive; Cl transport mod: -0.093; KCNQ1 block: inactive

How did O=C(Nc1nccs1)c1ccc([N+](=O)[O-])cc1 do in these assays?
KCNK3 inh: inactive; hERG protect: -6; KCNQ1 pot: inactive; KCNK9 block: inactive; Cl transport mod: 0.32; KCNQ1 block: inactive

What do the screens show for `CC(C)Cc1ccc(/C=C/C(=O)N2CCCCC2)cc1`?
KCNK3 inh: -13*; hERG protect: -9; KCNQ1 pot: inactive; KCNK9 block: -9.8*; Cl transport mod: 0.042; KCNQ1 block: inactive; KCNK9 block conf: 74%*; Kir2-1 spec: inactive; KCNK9 uninduced: 39%*; KCNK3 inh conf: 114*; KCNK3 uninduced: inactive

What do the screens show for `Cc1ccc(S(=O)(=O)n2nc(OC(=O)c3ccccc3C)cc2N)cc1`?
KCNK3 inh: -15*; hERG protect: -2; KCNQ1 pot: inactive; KCNK9 block: -18*; KCNQ1 block: inactive; KCNK9 block conf: 70%*; Kir2-1 spec: inactive; KCNK9 uninduced: 74%*; KCNK3 inh conf: 117*; KCNK3 uninduced: inactive

Results for Cc1ccc(C)c(N2CCN(S(=O)(=O)c3ccc4c(c3)CC(C)N4C(=O)C3CC3)CC2)c1 (stereo not drawn) ?
KCNK3 inh: -9.3*; hERG protect: -13; KCNQ1 pot: inactive; KCNK9 block: inactive; KCNQ1 block: inactive; KCNK9 block conf: inactive; Kir2-1 spec: inactive; KCNK9 uninduced: inactive; KCNK3 inh conf: 75*; KCNK3 uninduced: inactive

Results for CC(C)CCN(C(=S)Nc1cccc(F)c1)C(C)c1cccs1 (stereo not drawn) ?
KCNK3 inh: -14*; hERG protect: -14; KCNQ1 pot: inactive; KCNK9 block: -10*; Cl transport mod: 0.58; KCNQ1 block: inactive; KCNK9 block conf: 50%*; Kir2-1 spec: inactive; KCNK9 uninduced: 50%*; KCNK3 inh conf: 119*; KCNK3 uninduced: 0.15*

How did O=C(N/N=C/c1cccc(Oc2ccccc2)c1)c1cccc(Br)c1 do in these assays?
KCNK3 inh: -11*; hERG protect: 5.6*; KCNQ1 pot: inactive; KCNK9 block: -11*; Cl transport mod: -0.46; KCNQ1 block: inactive; KCNK9 block conf: 54%*; Kir2-1 spec: inactive; KCNK9 uninduced: 26%*; KCNK3 inh conf: 99*; KCNK3 uninduced: 0.16*

What do the screens show for `C=CCC[C@H](Cc1ccc(F)cc1)C(=O)OC[C@H](C)NC(=O)[C@H](CC=C)CC(=O)NCCO`?
KCNK3 inh: inactive

What do the screens show for `CCOc1ccccc1N1CCN(Cc2ccc(Br)s2)CC1`?
KCNK3 inh: inactive; hERG protect: -8; KCNQ1 pot: inactive; KCNK9 block: inactive; Cl transport mod: -1.4; KCNQ1 block: inactive; KCNK9 block conf: inactive; Kir2-1 spec: inactive; KCNK9 uninduced: inactive

How did Cc1ccccc1CN(C)CC(=O)Nc1ccccc1-c1ccccc1 do in these assays?
KCNK3 inh: inactive; hERG protect: -8; KCNQ1 pot: inactive; KCNK9 block: -10*; Cl transport mod: -0.29; KCNQ1 block: inactive; KCNK9 block conf: 71%*; Kir2-1 spec: 55%*; KCNK9 uninduced: 42%*

How did Cn1ccnc1SCC(=O)n1c2c(c3ccccc31)CCCC2 do in these assays?
KCNK3 inh: inactive; hERG protect: -5; KCNQ1 pot: inactive; KCNK9 block: inactive; Cl transport mod: -1.9; KCNQ1 block: inactive; KCNK9 block conf: inactive; Kir2-1 spec: inactive; KCNK9 uninduced: inactive

Results for CCC(C)Nc1nc(N)c([N+](=O)[O-])c(Nc2cc(OC)ccc2OC)n1 (stereo not drawn) ?
KCNK3 inh: inactive; hERG protect: -14; KCNQ1 pot: inactive; KCNK9 block: -9.7*; Cl transport mod: 0.036; KCNQ1 block: inactive; KCNK9 block conf: 40%*; Kir2-1 spec: inactive; KCNK9 uninduced: inactive; KCNK3 inh conf: 136*; KCNK3 uninduced: 0.13*

How did Cc1ccc(NC(=O)CN(C)C(=O)CSc2nc3ccccc3c(=O)n2Cc2ccco2)cc1 do in these assays?
KCNK3 inh: inactive; hERG protect: -9; KCNQ1 pot: inactive; KCNK9 block: inactive; Cl transport mod: 2.5; KCNQ1 block: inactive
